HNF4A DNA FP: change in binding of human HNF4 alpha to DNA; activity change, % at 10 µM; actives 0.3% (n = 360,000); HNF4a-FITC DNA binding, fluorescence polarization, 1 h; AID 1224865; P41235; in the data active = activity change above about 30%, passing the limit was not always enough
Target sequence (P41235 whole entry, looked up): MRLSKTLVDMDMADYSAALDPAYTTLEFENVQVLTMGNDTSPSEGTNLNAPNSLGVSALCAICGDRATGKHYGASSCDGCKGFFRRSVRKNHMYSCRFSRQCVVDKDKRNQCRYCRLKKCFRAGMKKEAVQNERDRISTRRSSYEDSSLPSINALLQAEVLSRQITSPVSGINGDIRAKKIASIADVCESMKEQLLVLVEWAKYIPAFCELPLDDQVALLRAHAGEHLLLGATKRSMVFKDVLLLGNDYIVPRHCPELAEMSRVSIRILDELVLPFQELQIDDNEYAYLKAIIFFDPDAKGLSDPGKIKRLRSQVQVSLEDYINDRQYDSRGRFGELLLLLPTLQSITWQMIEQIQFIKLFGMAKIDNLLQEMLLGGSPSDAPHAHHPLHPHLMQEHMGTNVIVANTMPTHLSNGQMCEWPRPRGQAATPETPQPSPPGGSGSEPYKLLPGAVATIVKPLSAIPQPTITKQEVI
IDE cell activ: IDE (human) activation, cell-based; P14735; HEK cells, FAbeta-B cleavage, fluorescence polarization; 0% vehicle, 100% cell-free pure enzyme wells; activation, % at 5.96 µM; actives 0.073% (n = 340,000);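 active = activation above the mean of all tested compounds plus 3 SD, set per screening campaign, cut at about 17% in these data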
IDE cell inh: inhibitors of human insulin-degrading enzyme in cells | P14735 | HEK cells, FAbetaB cleavage, fluorescence polarization | inhibition, % at 5.59 µM | actives 0.41% (n = 320,000) | AID 434962;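 active = percent inhibition above the average of all tested compounds plus 3 SD, set per screening campaign, cut at about 16% in these data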;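 also: IDE supplied by intact live HEK cells; FP after avidin binding of uncleaved biotin substrate so inhibition keeps polarization high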
Rpn11 inh: inhibitors of human proteasome Rpn11; inhibition, % at 20 µM; human 26S proteasome, Ub4-pepOG fluorescence polarization; 20S core pre-blocked with epoxomicin; O00487; actives 0.59% (n = 360,000); AID 588493;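 active = inhibition at 20 µM, scaled to each plate's controls, above about 33%, limit read from the data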
TPT1 inh: C. albicans TPT1 enzyme inhibition; recombinant caTPT1, FP RNA substrate dephosphorylation; inhibition, % at 5 µM; actives 0.81% (n = 300,000);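 active = inhibition above the mean of all tested compounds plus 3 SD, set per screening campaign, cut at about 24% in these data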
CSN deneddyl inh: CSN deneddylation inhibition. Purified CSN, SCF-Nedd8-OG deneddylation, fluorescence polarization. inhibition, % at 12.5 µM. AID 651999. Q92905. actives 0.38% (n = 360,000);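 active = pattern-corrected inhibition above about 35%, with an unprinted fluorescence ratio check between 0.5 and 1.5, limit read from the data, passing the limit was not always enough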
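Test system: purified human Csn5 enzyme expressed in HEK293T cells. Amount: 0.24 nM enzyme. Reagent: SCFSkp2-Nedd8OG substrate at 10 nM final. Schedule: 90 min incubation of compound, enzyme and substrate at room temperature. Detection: fluorescence polarization. Read-out: % inhibition of substrate cleavage by Csn5.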
caTPT1 confirm: confirmation of Candida albicans TPT1 inhibitors; shares compounds with TPT1 inh; recombinant caTPT1, fluorescence polarization, RNase T1 coupled; inhibition, % at 5 µM; actives 74% (n = 2,400); AID 2149;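 active = inhibition above the primary screen limit, the mean inhibition of all tested compounds plus 3 SD, cut at about 25% in these data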
RNase T1 inh: RNase T1 inhibition in TPT1 counter-screen; actives 83% (n = 2,400); inhibition, % at 5 µM; shares compounds with TPT1 inh; RNase T1 cleavage, fluorescence polarization, 1536-well;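 active = inhibition above the solvent-only control well mean plus 3 SD, limit set per screening run, cut at about 23% in these data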;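 also: inhibitors block cleavage so intact labeled substrate keeps polarization high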
Target sequence (P00651 whole entry, looked up): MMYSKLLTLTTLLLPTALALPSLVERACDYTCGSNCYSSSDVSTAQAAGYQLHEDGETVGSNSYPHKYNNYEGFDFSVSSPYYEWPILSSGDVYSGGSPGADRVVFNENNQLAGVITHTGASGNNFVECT
Numbers stand for hits; 0 = inactive; - = not tested or not shown; + = active, no number; ! = not confirmed by another sample. Only some compounds are listed: those with a hit (about 1.7% of all), similar ones and a draw of the others.

SMILES | HNF4A DNA FP | IDE cell activ | IDE cell inh | Rpn11 inh | TPT1 inh | CSN deneddyl inh | caTPT1 confirm | RNase T1 inh
O=C1S/C(=C\c2ccc(N3CCOCC3)o2)C(=O)N1Cc1c(F)cccc1Cl | 0 | 0 | 0 | - | 148 | 0 | 190 | 174
COc1ccc(C(=O)N/N=c2\oc3ccccc3cc2C(=O)NCc2ccccc2)cc1 | 0 | 0 | 0 | 0 | 33 | 0 | 0 | 0
OC(CNCC1CCCO1)Cn1c2ccc(Cl)cc2c2cc(Cl)ccc21 (stereo not given) | 0 | 0 | 0 | 0 | 0 | 0 | - | -
CCOc1ccc(CCNS(=O)(=O)c2c(C)nc3sccn3c2=O)cc1OCC | 0 | - | - | 0 | - | 0 | - | -
CCOc1cc2c(C#N)c(N3CCCCC3)nc(N)c2c(N)n1 | 0 | 0 | 0 | - | 50 | 0 | 49 | 58
O=NN(CC(=O)NNc1ccccc1)CC(=O)NNc1ccccc1 | 0 | - | - | 0 | - | 0 | - | -
N=C(N)SCc1nc2ccccc2c(=O)n1-c1ccccc1 | 0 | 0 | 0 | 0 | 26.4! | 0 | 28.3 | 36.6
O=C1S/C(=C/c2ccccc2)C(=O)N1CC(O)Cn1c2ccccc2c2ccccc21 (stereo not given) | 0 | 0 | 0 | 0 | 0 | 0 | - | -
O=[N+]([O-])c1ccc(N/N=C/c2cccc(O)c2O)cc1 | 0 | 0 | 0 | 0 | 51 | 0 | 60 | 74
O=Cc1ccc(OCc2ccccn2)cc1 | 0 | 0 | 0 | 0 | 51 | 0 | 0 | 0
CCOc1ccc2nc(SCC(=O)NNC(=O)c3ccco3)c(C)cc2c1 | 0 | 0 | 0 | 0 | 0 | 0 | - | -
CCCn1c2c(c(O)c(C(=O)NC)c1=O)CCCC2 | 0 | 0 | 0 | 0 | 38 | 0 | 0 | 0
CCOc1ccc2nc(/N=C/c3nc(-c4ccc(Br)cc4)oc3O)sc2c1 | 0 | 0 | 0 | - | 50 | 0 | 58 | 68
COC(=O)c1ccc(C(=O)Nc2ccc(N)cc2N)cc1 | 0 | 0 | 0 | - | 108 | 0 | 0 | 0
CCC1CCCCN1CCCNC(=O)CNC(=O)Cn1ccc2ccccc2c1=O (stereo not given) | 0 | 0 | 0 | 0 | 37 | 0 | 0 | 0
O=C(CCN1CCC(c2cccs2)=N1)c1cccs1 | 0 | - | 0 | 0 | 28 | 0 | 0 | 0
O=C(C[n+]1cc(Br)cc2ccccc21)c1ccccc1 | 0 | 0 | 0 | - | 40 | 0 | 48 | 64
COc1cccc(/C=C2/CN(C)CC3=C2OC(N)=C(C#N)C3c2cccc(OC)c2)c1 (stereo not given) | 0 | 0 | 0 | 0 | 40 | 0 | 25 | 34
COC(=O)/C=C1\OCc2c(F)cccc21 | 0 | - | - | - | - | 0 | - | -
CC(C)(C)c1ccc(CC(=O)N2CCC2(C)C(=O)NCc2cccc3ccccc23)cc1 (stereo not given) | 0 | - | - | 0 | - | 0 | - | -
O=C(NC(c1ccc(-c2ccccc2)cc1)c1cnccn1)C1CCN(CCN2C(=O)c3ccccc3C2=O)CC1 (stereo not given) | 0 | - | - | 0 | - | 0 | - | -
CCOC(=O)C1=C[C@@H](c2ccccc2)N(S(=O)(=O)c2ccc(C)cc2)[C@H]1c1ccc(OC)cc1 | 0 | - | - | 0 | - | 0 | - | -
CCCCOc1ccc(-c2nc(/C=N/c3nccs3)c(O)o2)cc1 | 0 | 0 | 0 | 0 | 0 | 0 | - | -
CN(C)c1ccc(/C=C2\C(=N)N3C(=NC2=O)Sc2cc(S(C)(=O)=O)ccc23)cc1 | - | - | 0 | - | 122 | - | 88 | 86
CCCCCNc1ncnc2c(C)[nH]nc12 | 0 | - | - | 0 | - | 0 | - | -
SMILES | HNF4A DNA FP | IDE cell activ | IDE cell inh | Rpn11 inh | TPT1 inh | CSN deneddyl inh | caTPT1 confirm | RNase T1 inh
Cc1nc2ccccc2c(=O)n1/N=C/c1c(O)ccc2ccccc12 | 0 | 0 | 0 | 0 | 39 | 0 | 0 | 0
Cn1c(C(=O)NN)cc2cc(Oc3ccccc3)ccc21 | 0 | 0 | 0 | 0 | 0 | 0 | - | -
COc1ccc(CN(C)CC(=O)NC(C)c2ccccc2)c(OC)c1 (stereo not given) | 0 | 0 | 0 | 0 | 98.7 | 0 | 0 | 0
CC1CCN(C(=O)C2CCN(S(=O)(=O)c3cccc4nonc34)CC2)CC1 | 0 | 0 | 0 | 0 | 41.6 | 0 | 0 | 0
COc1cccc(CN2CCC2(C)C(=O)Nc2ccc3c(c2)CCN3C(C)=O)c1F (stereo not given) | 0 | - | - | 0 | - | 0 | - | -
CC(C)C[C@@H](CN1CCC[C@H]1CN1C(=O)C(=O)NC[C@@H]1Cc1ccccc1)N1C[C@H](Cc2ccccc2)N(CC2CCCCCC2)C(=O)C1=O | 0 | - | - | - | - | 0 | - | -
CCN(CC)c1ccc(/C=C(\C#N)C(=O)NCc2ccccc2)cc1 | 41 | 0 | 23 | 0 | 89 | 0 | 107 | 114
CN1CCc2c(sc3c2C(=O)NC(c2ccccc2)N3)C1 (stereo not given) | 0 | 0 | 0 | 0 | 27 | 0 | 31 | 45
CCOC(=O)C1(C)CCCN(C(=O)c2ccc(F)cc2Cl)C1 (stereo not given) | 0 | - | - | 0 | - | 0 | - | -
CCCCc1ccc(S(=O)(=O)NC(=O)C2(C)CCN2C(=O)CC2CC2)cc1 (stereo not given) | 0 | - | - | 0 | - | 0 | - | -
CCN(CC)c1ccc(C=Nc2ccc(C)cc2)c(O)c1 | 0 | 0 | 0 | 0 | 0 | 0 | - | -
Cc1ccc(N2CCN(C(C(=O)Nc3c(C)cccc3C)c3cccc(F)c3)CC2)cc1 (stereo not given) | 0 | - | - | - | - | 0 | - | -
O=C(c1ccc(Cl)cc1)N1CCN(c2ccc([N+](=O)[O-])c(NCc3cccnc3)c2)CC1 | 0 | 0 | 0 | 0 | 0 | 0 | - | -
CCCCn1nnnc1C(c1ccccc1)N1CCN(c2cccc(C(F)(F)F)n2)CC1 (stereo not given) | 0 | - | - | - | - | 0 | - | -
CN(C)C(=O)C[C@@H]1C=C[C@@H](NC(=O)C2CCC2)[C@@H](CO)O1 | 0 | - | - | - | - | 0 | - | -
Cn1c(SCC(=O)NC2CCCCC2)nnc1C(F)(F)F | 0 | - | - | 0 | - | 0 | - | -
Cc1cccc(C(=O)Oc2ccc(/C=N/O)cc2)c1 | 0 | 0 | 0 | 0 | 0 | 0 | - | -
COC(=O)C[C@@H]1CC[C@@H](NS(=O)(=O)c2cccc(OC)c2)[C@@H](CO)O1 | 0 | - | - | - | - | 0 | - | -
Cc1ccc(C2NC(=O)c3c(sc4c3CCN(C)C4)N2)s1 (stereo not given) | 0 | 0 | 0 | - | 64 | 0 | 38 | 47
C#CCOCCOCCOCCNc1nc(N2CCN(C(=O)CCCCCCCCCCNC(=O)[C@H]([C@@H](C)CC)n3cc(CCCCN=C(N)N)nn3)CC2)nc(N2CCN(C(=O)CCCCCCCCCCNC(=O)[C@H](CCCCN)n3cc(C)nn3)CC2)n1 | - | - | 0 | - | 0 | - | - | -
N#C/C(=C/c1ccc(N2CCCCC2)o1)c1cccc(F)c1 | 0 | 0 | 0 | - | 134.3 | 0 | 177.7 | 165.6
O=S(=O)(Cc1ccco1)Cc1nc(-c2ccc(Cl)cc2)cs1 | 0 | - | 0 | 0 | 0 | 0 | - | -
O=C(Nc1ccc(F)cc1)C(c1cccc(F)c1)N1CCN(c2ccncc2)CC1 (stereo not given) | 0 | - | - | - | - | 0 | - | -

Source: PubChem
